# Experiments:
# [1] = molecular target: T1, Glucose-dependent insulinotropic receptor (Homo sapiens, UniProt Q8TDV5); assay: Agonist activity at human GPR119 expressed in Flp-In-T-Rex-HEK293 cells assessed as stimulation of cAMP level measured after 30 mins by HTRF assay; format: functional, cell-based
# T1 sequence (Q8TDV5 whole entry): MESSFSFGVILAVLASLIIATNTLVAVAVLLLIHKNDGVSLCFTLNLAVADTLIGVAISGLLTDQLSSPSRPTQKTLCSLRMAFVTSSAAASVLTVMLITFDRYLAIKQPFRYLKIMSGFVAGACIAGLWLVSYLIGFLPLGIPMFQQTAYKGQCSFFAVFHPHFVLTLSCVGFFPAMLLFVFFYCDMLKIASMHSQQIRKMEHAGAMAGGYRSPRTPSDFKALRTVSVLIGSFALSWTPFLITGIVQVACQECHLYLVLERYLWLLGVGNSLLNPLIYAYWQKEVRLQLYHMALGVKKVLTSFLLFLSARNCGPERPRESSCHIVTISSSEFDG
# How it was run: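 Flp-In-T-Rex-HEK293 cells overexpressing human GPR119 were induced with tetracycline for 24 h, then seeded at 5000 cells/well in DMEM with 1 mM IBMX and 0.01% BSA. Cells were exposed to compound for 30 min at 37 °C, and cAMP was read by HTRF (HiRange kit). Basal cAMP was subtracted, and EC50 is the concentration giving 50% of maximal response on dose-response curves.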
# [2] = Thermodynamic solubility of the compound in pH 6.8 phosphate buffer after 24 hrs by HPLC analysis; format: physicochemical; conditions: read-out: Therm_solubility
# How it was run: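 Excess solid in pH 6.8 phosphate buffer was shaken 24 h at 25 °C and centrifuged (3000 and 11000 rpm, 10 min). Supernatant was diluted in 50% aqueous acetonitrile and quantified by reversed-phase HPLC (0.1% phosphoric acid/acetonitrile, 40 °C column, UV 210 nm).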
# [3] = Drug metabolism in human liver microsomes assessed per mg protein after 15 mins; format: ADME, microsome; conditions: read-out: Drug metabolism
# How it was run: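 Compound was incubated 15 min with human liver microsomes at 1 mg protein/mL; the value is reported as percent metabolized.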
# [4] = Oral bioavailability in Sprague-Dawley rat at 10 mg/kg administered as single dose by LC-MS/MS analysis; format: ADME, organism-based; conditions: in vivo
# How it was run: (§1)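 Fasted male Sprague-Dawley rats received a single dose, either 3 mg/kg iv in 20% 2-hydroxypropyl-β-cyclodextrin or 10 mg/kg orally in 0.5% methylcellulose with 0.1% Tween80. Tail-vein blood was taken at each time point and spun to plasma. Analyte was quantified by LC-MS/MS, and parameters were derived by non-compartmental analysis.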
# [5] = AUC (0 to infinity) in Sprague-Dawley rat at 10 mg/kg, po administered as single dose by LC-MS/MS analysis; format: ADME, organism-based; design: dose 10 mg/kg, route oral, time infinity; conditions: in vivo; how it was run: as §1
# [6] = Permeability of the compound at pH 6.2 by PAMPA; format: physicochemical; conditions: read-out: permeability
# [7] = Volume of distribution at steady state in Sprague-Dawley rat at 3 mg/kg, iv administered as single dose by LC-MS/MS analysis; format: ADME, organism-based; conditions: in vivo, read-out: Vdss; how it was run: as §1
# [8] = Clearance in Sprague-Dawley rat at 3 mg/kg, iv administered as single dose by LC-MS/MS analysis; format: ADME, organism-based; conditions: in vivo; how it was run: as §1
# [9] = Half life in Sprague-Dawley rat at 3 mg/kg, iv administered as single dose by LC-MS/MS analysis; format: ADME, organism-based; conditions: in vivo; how it was run: as §1
Compound,EC50 [1],solubility thermodynamic at 24 h [2],also measured
CCc1cnc(N2CCC(n3ncc4cc(-c5ccc(S(C)(=O)=O)cc5)c(C)cc43)CC2)nc1,70 nM,–,–
CC(C)OC(=O)N1CCC(n2ncc3cc(-c4ccc(S(C)(=O)=O)cc4)ncc32)CC1,–,1.51 µM,–
CCNC(=O)c1cc(F)c(-c2cc3cnn(C4CCN(C(=O)OC(C)C)CC4)c3cn2)cc1F,–,2.84 µM,metabolised at 0.25 h [3]: 12.4%
CCc1cnc(N2CCC(n3nnc4cc(-c5ccc(S(C)(=O)=O)cc5)ccc43)CC2)nc1,31 nM,< 0.13 µM,–
CCNC(=O)c1c(C)cc(-c2cc3nnn(C4CCN(c5ncc(CC)cn5)CC4)c3cn2)cc1C,27 nM,5.01 µM,–
CCNC(=O)c1cc(C)c(-c2cc3nnn(C4CCN(c5ncc(CC)cn5)CC4)c3cn2)c(C)c1,83 nM,1.86 µM,–
CCNC(=O)c1cc(F)c(-c2cc3nnn(C4CCN(C(=O)OC(C)C)CC4)c3cn2)cc1F,37 nM,5.5 µM,metabolised at 0.25 h [3]: 11%
CC(C)NC(=O)c1cc(F)c(-c2cc3nnn(C4CCN(C(=O)OC(C)C)CC4)c3cn2)cc1F,33 nM,0.84 µM,–
CCc1cnc(N2CCC(n3ncc4c(C)c(-c5ccc(S(C)(=O)=O)cc5)ccc43)CC2)nc1,3420 nM,–,–
CC(C)(OC(=O)N1CCC(n2ncc3cc(-c4ccc(S(C)(=O)=O)cc4)ncc32)CC1)C(F)F,–,0.28 µM,–
CCc1cnc(N2CCC(n3ncc4cc(-c5ccc(S(C)(=O)=O)cc5)ncc43)CC2)nc1,–,0.26 µM,–
CCNC(=O)c1ccc(-c2cc3nnn(C4CCN(c5ncc(CC)cn5)CC4)c3cn2)cc1C(F)(F)F,39 nM,0.51 µM,–
CC(C)OC(=O)N1CCC(n2nnc3cc(-c4cc(F)c(C(=O)N5CCC5)cc4F)ncc32)CC1,61 nM,2.7 µM,metabolised at 0.25 h [3]: 5.4%
CCNC(=O)c1ccc(-c2cc3nnn(C4CCN(c5ncc(CC)cn5)CC4)c3cn2)c(C(F)(F)F)c1,60 nM,1.2 µM,–
CC(C)OC(=O)N1CCC(n2nnc3cc(-c4cc(F)c(C(=O)N5CCCC5)cc4F)ncc32)CC1,65 nM,15.9 µM,bioavailability [4]: 16.7%; AUC(0-inf) [5]: 1030 ng·h/mL; Papp [6]: 97 ×10⁻⁶ cm/s; Vd [7]: 0.557 L/kg; clearance [8]: 27.2 mL/min/kg; metabolised at 0.25 h [3]: 9.3%; half-life [9]: 14.5 min
CC(C)COC(=O)N1CCC(n2ncc3cc(-c4ccc(S(C)(=O)=O)cc4)ncc32)CC1,–,1.18 µM,–

# More lines, main results first:
EC50 [1],solubility thermodynamic at 24 h [2],Compound,also measured
2 nM,0.24 µM,CCNC(=O)c1cc(F)c(-c2cc3nnn(C4CCN(c5ncc(CC)cn5)CC4)c3cn2)cc1F,–
10 nM,–,CCNC(=O)c1ccc(-c2cc3nnn(C4CCN(c5ncc(CC)cn5)CC4)c3cn2)c(F)c1F,–
18 nM,< 0.16 µM,CCNC(=O)c1ccc(-c2cc3nnn(C4CCN(c5ncc(CC)cn5)CC4)c3cn2)cc1Cl,–
19 nM,< 0.09 µM,CCNC(=O)c1ccc(-c2cc3nnn(C4CCN(c5ncc(CC)cn5)CC4)c3cn2)c(C)c1,–
14 nM,< 0.11 µM,CCc1cnc(N2CCC(n3ncc4cc(-c5ccc(S(C)(=O)=O)cc5)ccc43)CC2)nc1,–
15 nM,–,CCNC(=O)c1ccc(-c2cc3nnn(C4CCN(c5ncc(CC)cn5)CC4)c3cn2)c(F)c1,–
18 nM,1.79 µM,CCNC(=O)c1ccc(-c2cc3nnn(C4CCN(c5ncc(CC)cn5)CC4)c3cn2)cc1C,–
13 nM,0.24 µM,CCNC(=O)c1ccc(-c2cc3nnn(C4CCN(c5ncc(CC)cn5)CC4)c3cn2)c(Cl)c1,–
21 nM,0.28 µM,CCc1cnc(N2CCC(n3nnc4cc(-c5ccc(S(C)(=O)=O)cc5)ncc43)CC2)nc1,–
7 nM,< 0.12 µM,CCc1cnc(N2CCC(n3nnc4cc(-c5ccc(S(C)(=O)=O)cc5F)ncc43)CC2)nc1,–
9 nM,< 0.15 µM,CCc1cnc(N2CCC(n3nnc4cc(-c5ccc(S(C)(=O)=O)c(F)c5)ncc43)CC2)nc1,–

# Source: ChEMBL document CHEMBL4052717, “Novel 3H-[1,2,3]triazolo[4,5-c]pyridine derivatives as GPR119 agonists: Synthesis and structure-activity/solubility relationships” (Bioorg Med Chem, 2017)
